Laboratory results as given in ChEMBL document CHEMBL4364256, “Design, synthesis and biological evaluation of antimicrobial diarylimine and -amine compounds targeting the interaction between the bacterial NusB and NusE proteins” (Eur J Med Chem, 2019).
In brackets after ≈: the same amount, converted by molar mass.

Legend:
Bacillus subtilis = assay: Inhibition of N-terminal LgBiT-fused Bacillus subtilis NusB expressed in Escherichia coli BL21(DE3)pLysS interaction with C- terminal SmBiT-fused Bacillus subtilis NusE expressed in Escherichia coli BL21(DE3)pLysS at 100 uM preincubated for 10 mins followed by NusE addition and measured after 10 mins by nano-glo luciferase assay relative to control
Summary of the method: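 NusB and NusE were mixed 1:1 at 1 µM in PBS, with compound at 100 µM. The read-out was percent inhibition of the NusB-NusE interaction.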

Enterococcus faecium = assay: Antimicrobial activity against Enterococcus faecium ATCC 19433 incubated for 20 hrs by microdilution method; type: functional; conditions: ATCC 19433, 20 h
Summary of the method: (§1)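 Broth microdilution MIC testing done following CLSI guidelines.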

Streptococcus pneumoniae = assay: Antimicrobial activity against Streptococcus pneumoniae ATCC 49619 incubated for 20 hrs by microdilution method; type: functional; conditions: ATCC 49619, 20 h; summary of the method: as §1
Acinetobacter baumannii = assay: Antimicrobial activity against Acinetobacter baumannii ATCC 19606 incubated for 20 hrs by microdilution method; type: functional; conditions: ATCC 19606 = CIP 70.34 = JCM 6841, 20 h; summary of the method: as §1
Pseudomonas aeruginosa = assay: Antimicrobial activity against Pseudomonas aeruginosa ATCC 27853 incubated for 20 hrs by microdilution method; type: functional; conditions: ATCC 27853, 20 h; summary of the method: as §1
Staphylococcus aureus [1] = assay: microbe, parasite or virus in culture; conditions: ATCC 25923, 20 h
Staphylococcus aureus [2] = assay: microbe, parasite or virus in culture; conditions: ATCC 29213, 20 h
[3] = microbe, parasite or virus in culture; conditions: Enterobacter cloacae, ATCC 13047, 20 h

| inhibition (Bacillus subtilis) [%] | MIC (Enterococcus faecium) [µg/mL] | MIC (Streptococcus pneumoniae) [µg/mL] | MIC (Acinetobacter baumannii) [µg/mL] | MIC (Pseudomonas aeruginosa) [µg/mL] | MIC (Staphylococcus aureus [1]) [µg/mL] | MIC (Staphylococcus aureus [2]) [µg/mL] | MIC [3] [µg/mL] | Structure (SMILES) |
| --- | --- | --- | --- | --- | --- | --- | --- | --- |
| 81.5 | 256 (≈ 984 µM) | 64 (≈ 246 µM) | 128 (≈ 492 µM) | 256 (≈ 984 µM) | 16 (≈ 61.5 µM) | 32 (≈ 123 µM) | 256 (≈ 984 µM) | O=[N+]([O-])c1ccc(O)c(CNc2ccccc2O)c1 |
| 74.1 | > 256 | 128 (≈ 371 µM) | 256 (≈ 742 µM) | > 256 | 32 (≈ 92.7 µM) | 32 (≈ 92.7 µM) | > 256 | C#Cc1cccc(/N=C/c2cc([N+](=O)[O-])cc(Br)c2O)c1 |
| 56.2 | > 256 | 32 (≈ 103 µM) | 256 (≈ 825 µM) | > 256 | 16 (≈ 51.6 µM) | 64 (≈ 206 µM) | 256 (≈ 825 µM) | O=[N+]([O-])c1ccc(O)c(/C=N/c2cccc(C(F)(F)F)c2)c1 |
| 61.8 | 32 (≈ 133 µM) | 16 (≈ 66.3 µM) | 128 (≈ 531 µM) | > 256 | 32 (≈ 133 µM) | 32 (≈ 133 µM) | > 256 | C#Cc1cccc(NCc2cc(F)ccc2O)c1 |
| 50.8 | > 256 | > 256 | > 256 | > 256 | > 256 | > 256 | > 256 | O=C(O)c1cccc(NCc2cc([N+](=O)[O-])ccc2O)c1 |
| 39.2 | > 256 | 32 (≈ 132 µM) | 256 (≈ 1060 µM) | > 256 | 4 (≈ 16.5 µM) | 16 (≈ 66.1 µM) | > 256 | O=[N+]([O-])c1ccc(O)c(/C=N/c2ccccc2)c1 |
| 50 | 256 (≈ 925 µM) | 64 (≈ 231 µM) | > 256 | > 256 | 8 (≈ 28.9 µM) | 32 (≈ 116 µM) | > 256 | O=[N+]([O-])c1ccc(O)c(/C=N/c2ccc(Cl)cc2)c1 |
| 24.7 | > 256 | > 256 | 16 (≈ 63.9 µM) | > 256 | 256 (≈ 1020 µM) | 128 (≈ 511 µM) | > 256 | C#Cc1cccc(/N=C/c2cccc([N+](=O)[O-])c2)c1 |
| 43.4 | > 256 | 32 (≈ 109 µM) | 128 (≈ 438 µM) | > 256 | 4 (≈ 13.7 µM) | 16 (≈ 54.7 µM) | > 256 | O=[N+]([O-])c1ccc(O)c(/C=N/c2cccc3ccccc23)c1 |
| 25.7 | > 256 | > 256 | > 256 | > 256 | 256 (≈ 1160 µM) | > 256 | > 256 | C#Cc1cccc(/N=C/c2ccccc2O)c1 |
| 40.4 | > 256 | > 256 | > 256 | > 256 | > 256 | > 256 | > 256 | C#Cc1cccc(/N=C/c2cc([N+](=O)[O-])ccc2OC)c1 |
| 49.9 | > 256 | > 256 | 64 (≈ 246 µM) | > 256 | 256 (≈ 983 µM) | > 256 | > 256 | C#Cc1cccc(/N=C/c2cc(CC#N)ccc2O)c1 |
| 68.9 | 256 (≈ 825 µM) | 16 (≈ 51.6 µM) | 256 (≈ 825 µM) | > 256 | 8 (≈ 25.8 µM) | 16 (≈ 51.6 µM) | > 256 | O=[N+]([O-])c1ccc(O)c(/C=N/c2ccc(C(F)(F)F)cc2)c1 |
| 57.1 | 32 (≈ 114 µM) | 8 (≈ 28.4 µM) | > 256 | > 256 | 32 (≈ 114 µM) | 16 (≈ 56.9 µM) | > 256 | C#Cc1cccc(NCc2cc(C(=O)OC)ccc2O)c1 |
| 44.7 | 32 (≈ 122 µM) | 8 (≈ 30.5 µM) | > 256 | > 256 | 64 (≈ 244 µM) | 32 (≈ 122 µM) | > 256 | C#Cc1cccc(NCc2cc(CC#N)ccc2O)c1 |
| 53.1 | 256 (≈ 825 µM) | 32 (≈ 103 µM) | > 256 | > 256 | 8 (≈ 25.8 µM) | 16 (≈ 51.6 µM) | > 256 | O=[N+]([O-])c1ccc(O)c(/C=N/c2ccccc2C(F)(F)F)c1 |
| 38.8 | > 256 | 128 (≈ 429 µM) | > 256 | > 256 | 4 (≈ 13.4 µM) | 32 (≈ 107 µM) | > 256 | CC(C)(C)c1ccc(/N=C/c2cc([N+](=O)[O-])ccc2O)cc1 |
| 57.7 | > 256 | 64 (≈ 248 µM) | 128 (≈ 496 µM) | > 256 | 4 (≈ 15.5 µM) | 16 (≈ 62 µM) | > 256 | O=[N+]([O-])c1ccc(O)c(/C=N/c2ccccc2O)c1 |
| 64.8 | 64 (≈ 258 µM) | 16 (≈ 64.4 µM) | > 256 | > 256 | 32 (≈ 129 µM) | 32 (≈ 129 µM) | > 256 | C#Cc1cccc(NCc2cc(C#N)ccc2O)c1 |
| 68.3 | > 256 | 16 (≈ 64.4 µM) | 256 (≈ 1030 µM) | > 256 | 4 (≈ 16.1 µM) | 8 (≈ 32.2 µM) | > 256 | O=[N+]([O-])c1ccc(O)c(/C=N/C2CCCCC2)c1 |
| 76.3 | 128 (≈ 481 µM) | 64 (≈ 240 µM) | > 256 | > 256 | 4 (≈ 15 µM) | 16 (≈ 60.1 µM) | > 256 | C#Cc1ccc(/N=C/c2cc([N+](=O)[O-])ccc2O)cc1 |
| 58.2 | > 256 | > 256 | > 256 | > 256 | > 256 | > 256 | > 256 | O=[N+]([O-])c1ccc(O)c(CNC2CCCCC2)c1 |
| 29.3 | > 256 | > 256 | 128 (≈ 509 µM) | > 256 | > 256 | > 256 | > 256 | C#Cc1cccc(/N=C/c2cc(OC)ccc2O)c1 |
| 89.1 | > 256 | 64 (≈ 248 µM) | > 256 | > 256 | 4 (≈ 15.5 µM) | 8 (≈ 31 µM) | > 256 | O=[N+]([O-])c1ccc(O)c(/C=N/c2ccc(O)cc2)c1 |
| 47.4 | 16 (≈ 54.4 µM) | 16 (≈ 54.4 µM) | 256 (≈ 870 µM) | > 256 | 4 (≈ 13.6 µM) | 4 (≈ 13.6 µM) | > 256 | O=[N+]([O-])c1ccc(O)c(CNc2cccc3ccccc23)c1 |
| 78.5 | > 256 | 16 (≈ 55.9 µM) | 64 (≈ 224 µM) | > 256 | 4 (≈ 14 µM) | 16 (≈ 55.9 µM) | > 256 | O=C(O)c1cccc(/N=C/c2cc([N+](=O)[O-])ccc2O)c1 |
| 20.3 | > 256 | > 256 | > 256 | > 256 | > 256 | > 256 | > 256 | C#Cc1cccc(NCc2ccccc2O)c1 |

| Structure (SMILES) | inhibition (Bacillus subtilis) [%] | MIC (Enterococcus faecium) [µg/mL] | MIC (Streptococcus pneumoniae) [µg/mL] | MIC (Acinetobacter baumannii) [µg/mL] | MIC (Pseudomonas aeruginosa) [µg/mL] | MIC (Staphylococcus aureus [1]) [µg/mL] | MIC (Staphylococcus aureus [2]) [µg/mL] | MIC [3] [µg/mL] |
| --- | --- | --- | --- | --- | --- | --- | --- | --- |
| CO[C@H]1/C=C/O[C@@]2(C)Oc3c(C)c(O)c4c(O)c(c(/C=N/N5CCN(C)CC5)c(O)c4c3C2=O)NC(=O)/C(C)=C\C=C\[C@H](C)[C@H](O)[C@@H](C)[C@@H](O)[C@@H](C)[C@H](OC(C)=O)[C@@H]1C [RIFAMPIN] |  | 2 (≈ 2.43 µM) | 0.0625 (≈ 0.0759 µM) | 4 (≈ 4.86 µM) | > 256 | 0.0125 (≈ 0.0152 µM) | 0.0125 (≈ 0.0152 µM) | > 256 |
